Bioassay records as filed in PubChem.
This is a sample that favours compounds with a hit; in the whole collection about 3.4% have one here.
ERAP1 HTS inh: inhibitors of human ERAP1 aminopeptidase. Q9NZ08. recombinant ERAP1, Leu-AMC fluorescence, 60 min. inhibition, % at 10.7 µM. 340,000 compounds, 0.15% hits;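 active means mean replicate inhibition of at least 30%, or all replicates individually reaching that 30% level; inactive means mean below 30% and not every replicate reaching it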;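 further: 0% = neutral control wells and 100% = L-leucinethiol positive control wells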
SIRT5 block: inhibitors of human sirtuin-5 desuccinylase. Purified SirT5, succinyl-peptide AMC, trypsin-coupled fluorescence. Q9NXA8. 330,000 compounds, 1.1% hits. AID 652115. inhibition, % at 15 µM; in the data active means inhibition above about 15%
Target sequence (Q9NXA8 whole entry, looked up): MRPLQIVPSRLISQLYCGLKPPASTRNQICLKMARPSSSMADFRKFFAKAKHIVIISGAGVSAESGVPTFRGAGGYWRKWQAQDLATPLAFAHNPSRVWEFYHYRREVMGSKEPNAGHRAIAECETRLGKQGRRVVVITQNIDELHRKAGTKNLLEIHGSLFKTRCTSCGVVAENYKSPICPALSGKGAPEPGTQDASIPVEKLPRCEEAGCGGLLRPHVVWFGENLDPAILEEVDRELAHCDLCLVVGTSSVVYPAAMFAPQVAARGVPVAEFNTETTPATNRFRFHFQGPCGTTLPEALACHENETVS
Ecoli rRNA inh: inhibitors of bacterial rRNA selective over humanized ribosomes; E. coli WT GFP vs humanized-ribosome RFP mutants, fluorescence, 24 h; hits give low values; DMSO median 0, no signal -100; GFP signal change (wild-type ribosome), % (no concentration beside the values); 350,000 compounds, 1.6% hits;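 active means significant combined selectivity score with lowered wild-type GFP, culture density cut under 30%, mutant RFP and density less affected; inactive means any of these conditions unmet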
E-selectin induc: induces E-selectin expression in human endothelial cells. activation, % at 7.58 µM. HUVEC E-selectin immunofluorescence imaging; normalized: neutral wells 0, TNF-alpha wells 100. AID 686992. 260,000 compounds, 0.37% hits;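 active means mean E-selectin-positive cell signal at least 10% of the positive control, reached in at least 60% of replicates, without over 20% cell loss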
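Read-out: % PE-positive cells | Test system: HUVEC | Doses: One compound dose added by pin transfer | Buffer or medium: EGM-2 over gelatin coat | Signal: Immunofluorescence imaging | Benchmarks: TNF-alpha, DMSO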
S100A4 MyoIIA: S100A4-myosin IIA interaction inhibition | AID 652163 | inhibition, % at 10.7 µM | 360,000 compounds, 0.14% hits | S100A4/TAMRA-MyoIIA peptide fluorescence polarization;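 active means mean inhibition of at least 70% across replicates, with every replicate also reaching that level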
Target sequence (P26447 whole entry, looked up): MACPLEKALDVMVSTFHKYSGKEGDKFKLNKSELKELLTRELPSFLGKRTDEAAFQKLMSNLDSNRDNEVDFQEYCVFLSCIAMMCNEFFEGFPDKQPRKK
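Assay system: human S100A4 monomer with TAMRA-labelled myosin IIA peptide / Buffer or medium: Calcium-containing HEPES buffer, pH 7.2 / Reagent: TAMRA-labelled myosin IIA heavy-chain peptide probe, 5 nM / Compound: one dose per compound / Timing: polarization read 5 min after assay mix addition, stable 5–60 min / Benchmarks: neutral control DMSO, positive control TFP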
MLL AF4-AF9 inh: inhibitors of human MLL-AF4/AF9 interaction; AlphaScreen, biotin-AF4 peptide binding to FLAG-AF9; inhibition, % at 10 µM; 350,000 compounds, 0.47% hits; AID 651704;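 active means every replicate reaching a set inhibition limit, whatever the replicate mean, cut at about 25% in these data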;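 further: 0% = plate neutral control median and 100% = total signal loss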
* hit, by the source's call; ? = inconclusive; / = no result shown; + = active, no number.

SMILES | ERAP1 HTS inh | SIRT5 block | Ecoli rRNA inh | E-selectin induc | S100A4 MyoIIA | MLL AF4-AF9 inh
CC(C)NC(=O)N1[C@@H]2Cn3c(ccc(-c4cccc(C(=O)N(C)C)c4)c3=O)[C@H]1[C@@H](C(=O)O)[C@@H]2CO | -1 | -14 | 3 | 0 | 33 | -1
CCCCCCN1CCN(c2ccc(Cl)cc2)CC1 | 0 | -8 | -6 | / | -8 | 1
CC1(CCO)CC(C)(CCc2ccccc2)OO1 (stereo not given) | 3 | 2 | / | / | -65 | -20
O=C(Cc1ccccc1)N1CCCCN2[C@H](CO)[C@H](c3ccc(C#Cc4ccccc4)cc3)[C@@H]2C1 | -3 | -3 | 3 | 0 | -1 | -7
CC[N+](C)(CC)CCCCOc1ccc2c(c1)C(=O)c1cc(OCCCC[N+](C)(CC)CC)ccc1-2 | 68* | -2 | -53* | / | 5 | 1
O=C(O)[C@H]1[C@H](CO)[C@H]2Cn3c(ccc(-c4cccnc4)c3=O)[C@@H]1N2S(=O)(=O)c1ccccc1F | 4 | -6 | 1 | 1 | 58 | 1
O=[N+]([O-])c1ccc(N2CCOCC2)c2c1no[n+]2[O-] | -1 | / | -24* | 0 | 4 | 6
COc1ccc(OC)c(C(c2c(O)c3ccccc3oc2=O)c2c(C)n(C)n(-c3ccccc3)c2=O)c1 (stereo not given) | 1 | -4 | -3 | 0 | -11 | -6
COc1ccc(C#Cc2ccc([C@@H]3[C@H]4CN(C(=O)Cc5ccccc5)CCCCN4[C@H]3CO)cc2)cc1 | 2 | -1 | -4 | -1 | 13 | 1
Cc1ccccc1S(=O)(=O)N1[C@@H]2Cn3c(ccc(-c4cccnc4)c3=O)[C@H]1[C@@H](C(=O)O)[C@@H]2CO | 0 | -42 | 3 | 0 | -6 | 0
NS(=O)(=O)c1ccc(-c2ccc(C=C3C(=O)NC(=O)NC3=O)o2)cc1 | 5 | 10 | 18 | 0 | 64 | 1
O=C1NC(=O)N(Cc2ccccc2)C(=O)/C1=C\c1ccco1 | 5 | 25* | 24 | / | -33 | -3
COC(=O)[C@@H]1[C@@H](C(=O)OC)C2(c3ccccc3-c3ccccc32)N(c2ccc(Cl)cc2)N1C#N | 3 | 17* | 2 | / | -1 | /
O=[N+]([O-])c1ccc(N2CCCCC2)c2ncccc12 | -1 | 3 | -43* | / | -2 | 21
CC(=O)OC1(c2ccccc2)CCN(C)CC1(C)C (stereo not given) | -3 | 15* | 11 | 0 | 6 | 0
COc1ccc(CN2C(=O)NC(=O)/C(=C/c3cc(OC)c(OC)c(OC)c3)C2=O)cc1 | 10 | 0 | 14 | -1 | -10 | 3
Oc1ccc2c3c1OC1c4oc5ccccc5c4C[C@@]4(O)[C@@H](C2)N(CC2CC2)CC[C@]314 (stereo not given in full) | -5 | / | -20* | / | 3 | /
C=CCN1[C@@H]2CN(C(C)=O)C[C@H]1C2c1ccc(Br)cc1 (stereo not given in full) | / | / | -3 | / | / | /
O=[N+]([O-])c1ccc(N2CCCCCC2)c2ncccc12 | 0 | -3 | -42 | 0 | -6 | 27*
Cc1cc(OCC(=O)NCc2ccncc2)c2c3c(c(=O)oc2c1)CCC3 | 0 | -16 | -1 | / | -1 | 1
Cc1ccccc1-c1nc2ccccc2c(=O)n1C | 0 | -3 | -7 | / | -3 | 6
CC(=O)N1[C@@H]2Cn3c(ccc(-c4cccc(C(=O)N(C)C)c4)c3=O)[C@H]1[C@@H](C(=O)O)[C@@H]2CO | / | / | 3 | / | / | /
c1ccc(Cc2cnc(N3CCNCC3)nc2)cc1 | 64* | -5 | 24 | ? | -4 | /
CC(C)(C)C(=O)c1cn(CC(=O)NCc2ccco2)c2ccccc12 | 4 | 17* | -5 | 3 | -12 | 3
C[N+](C)(C)CC#CCN1CCCC1=O | 73* | 1 | 12 | 0 | -2 | -4
SMILES | ERAP1 HTS inh | SIRT5 block | Ecoli rRNA inh | E-selectin induc | S100A4 MyoIIA | MLL AF4-AF9 inh
C=CCN1[C@@H]2CN(CC(F)(F)F)C[C@H]1C2c1ccc(Br)cc1 (stereo not given in full) | / | / | -5 | / | / | /
CN(C)CC1CCCCC1OC(=O)Cc1ccc(Cl)c([N+](=O)[O-])c1 (stereo not given) | 15 | -3 | 3 | 50* | 10 | 0
COc1ccc(CCn2c(O)c(/C=N/N3CCOCC3)c(=O)[nH]c2=O)cc1OC | -3 | 2 | 21 | 0 | 2 | /
O=c1ccc2cc(O[C@@H]3O[C@@H](CO)[C@H](O)[C@@H](O)[C@@H]3O)c(O)cc2o1 | + | -128 | 19 | 0 | 0 | -2
N#C[C@H](O[C@@H]1O[C@H](CO[C@@H]2O[C@H](CO)[C@@H](O)[C@H](O)[C@H]2O)[C@@H](O)[C@H](O)[C@H]1O)c1ccccc1 | / | / | 6 | 0 | -2 | -4
O=C(Cc1ccccn1)N1CCCCN2[C@H](C1)[C@@H](c1ccc(C#Cc3ccccc3)cc1)[C@@H]2CO | -1 | 1 | -59 | 0 | -9 | -12
CN(C)[C@@H]1C(=O)C(C(N)=O)=C(O)[C@@]2(O)C(=O)C3=C(O)c4c(O)cccc4[C@@](C)(O)C3[C@H](O)C12 (stereo not given in full) | 8 | 36* | -19 | 0 | 3 | -8
CN(C)C(=O)[C@H]1[C@H](CO)[C@H]2Cn3c(cccc3=O)[C@@H]1N2CC1CC1 | 4 | -2 | 4 | 0 | 12 | -6
COc1ccccc1N1CCN(CCc2c[nH]c3cc4c(cc23)OCO4)CC1 | -1 | -6 | 4 | 0 | -3 | 30*
C/C=C/c1ccc(C2[C@@H]3CN(Cc4cocn4)C[C@H]2N3)cc1 (stereo not given in full) | -2 | -2 | 4 | 0 | 2 | 29*
CC(=O)Nc1ccc(N=Cc2c(O)n(Cc3ccco3)c(=O)[nH]c2=O)cc1 | / | 6 | -13 | / | 7 | -2
NS(=O)(=O)c1ccc(-c2ccc(C=C3C(=O)NC(=S)NC3=O)o2)cc1 | 5 | 35* | 22 | 0 | 2 | -9
COc1ccc(CN2C(=O)NC(=O)/C(=C/c3ccoc3)C2=O)cc1 | 2 | 21* | 29 | 5 | -12 | 0
CN1[C@@H]2CN(S(C)(=O)=O)C[C@H]1C2c1ccccc1 (stereo not given in full) | / | / | 1 | / | / | /
CN1[C@@H]2CN(S(C)(=O)=O)C[C@H]1C2c1ccc(Br)cc1 (stereo not given in full) | / | / | 2 | / | / | /
Cn1c(NN=O)nc2ccccc21 | -1 | -5 | -23* | / | 9 | 12
O=C(Nc1cccc(Cl)c1)OC1CN2CCC1CC2 (stereo not given) | 0 | -5 | -39* | / | 0 | -7
